# Like-named read-outs stand apart in the source and are kept apart here.
# Assays:
# [1] = system: canalicular membrane of rat hepatocytes; settings: cited from earlier work
# Caco-2 cells [2] = assay type: in vitro ADME, human; settings: for fraction of CDF in the basolateral compartment / fraction of CDF in the cell compartment at 120-minutes: average; for fraction of CDF present in the apical compartment / total CDF production, % of the CDFDA dose: mean ± standard deviation
# [3] = cited from earlier work
# Caco-2 cells [4] = assay type: in vitro ADME, human; settings: for Clcdf,ap, efflux clearance of CDF across the apical membrane, parameter estimate (% RSE) / Clcdf,bl, efflux clearance of CDF across the basolateral membrane, parameter estimate (% RSE) / Clhydrolysis, intracellular hydrolysis of CDFDA, parameter estimate (% RSE): control; for β-adjustment factor for enhancement of CDFDA hydrolysis clearance (Clhydrolysis), estimate (% RSE): Equation 2; for model predicted effect on CDF clearance across the apical membrane: co-exposure with agent; for β-adjustment factor for enhancement of basolateral membrane clearance (Clcdf,bl), estimate (% RSE): Equation 2, agent 10, 30, 100 μM
# Caco-2 cells [5] = test: CDF transport across Caco-2 monolayers following CDF dosing; assay type: in vitro ADME, human
# Summary of the method: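 Caco-2 cells (passages 32–58) were grown 18–24 days on collagen-coated 0.4 μm PTFE Transwells. They were pre-incubated 30 min in pH 7.4 transport buffer with 0.1% DMSO/0.1% ethanol, then given 5 μM CDF apically or basolaterally at 37°C with 150 rpm shaking. CDF was quantified against 7.8–1000 nM standards. Clearance = transport rate/mean initial–final donor concentration. A two-compartment passive paracellular population model was fitted by QRPEM, 13 filters per direction.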
# [6] = system: CDFDA hydrolysis in Caco-2 cell homogenates; settings: cited from earlier work; for effect on CDFDA hydrolysis in Caco-2 cell homogenates: 100 μM
# Caco-2 cells [7] = settings: % of dose, cited from earlier work
# [8] = CDFDA hydrolysis in transport buffer; assay type: physicochemical; settings: 37°C
# Caco-2 cells [9] = settings: contemporaneous studies; cited from earlier work
# [10] = control experiments, CDFDA dosing
# [11] = apical dosing 5 μM CDFDA, 500 simulations
# [12] = basolateral dosing 5 μM CDFDA, 500 simulations
# [13] = apical 5 μM CDFDA with 100 μM agent
# [14] = apical 5 μM CDFDA with 100 μM agent, 9 filters
# [15] = basolateral 5 μM CDFDA with 100 μM agent
# [16] = basolateral 5 μM CDFDA with 100 μM agent, 9 filters
# [17] = apical 5 μM CDFDA alone (Control)
# [18] = basolateral 5 μM CDFDA alone (Control)
compound,measurement,setting,value
"5 (and 6)-Carboxy-2′,7′-Dichloroflourescein [CDF]",Km,"[1]; read-out: Km, high affinity state, Sprague-Dawley rats",3 µM
same,Km,"[1]; read-out: Km, high affinity state, Wistar rats",9 µM
same,Km,"[1]; read-out: Km, low affinity state, Sprague-Dawley rats",192 µM
same,Km,"[1]; read-out: Km, low affinity state, Wistar rats",69 µM
same,fraction of CDF in the basolateral compartment,Caco-2 cells [2]; apical CDFDA dosing,1.1%
same,fraction of CDF in the cell compartment at 120-minutes,Caco-2 cells [2]; apical CDFDA dosing,1.5%
same,fraction of CDF present in the apical compartment,"Caco-2 cells [2]; apical CDFDA dosing, n = 16 occasions",4.0 ± 2.33%
same,fraction of CDF in the basolateral compartment,Caco-2 cells [2]; basolateral CDFDA dosing,1.0%
same,fraction of CDF in the cell compartment at 120-minutes,Caco-2 cells [2]; basolateral CDFDA dosing,1.3%
same,fraction of CDF present in the apical compartment,Caco-2 cells [2]; basolateral CDFDA dosing,1.9 ± 1.24%
same,"mean ratio of CDF cell content, basolateral versus apical dosing",Caco-2 cells [2]; [10],2.9
same,"mean ratio of CDF flux, basolateral versus apical dosing",Caco-2 cells [2]; [10],2.9
same,protein binding,[3],15 – 20%
same,ratio of basolateral to apical dosing transcellular CDF clearance,Caco-2 cells [4]; Equations 3a–b with 3-compartment model estimates,2.9
same,"simulated intracellular CDF concentration, average",Caco-2 cells [4]; apical CDFDA dosing,10 µM
same,"Clcdf,ap, bootstrap analysis median (90% confidence interval)",Caco-2 cells [4]; [11],2.2 × 10^−5 (1.7 – 2.6 × 10^−5) mL/min
same,"Clcdf,bl, bootstrap analysis median (90% confidence interval)",Caco-2 cells [4]; [11],1.3 × 10^−5 (1.2 – 1.4 × 10^−5) mL/min
same,"Clcdf,ap, efflux clearance of CDF across the apical membrane, parameter estimate (% RSE)",Caco-2 cells [4]; apical dosing 5 μM CDFDA,8.4 × 10^−5 (<0.1) mL/min
same,"Clcdf,bl, efflux clearance of CDF across the basolateral membrane, parameter estimate (% RSE)",Caco-2 cells [4]; apical dosing 5 μM CDFDA,5.6 × 10^−5 (0.1) mL/min
same,"simulated intracellular CDF concentration, average",Caco-2 cells [4]; basolateral CDFDA dosing,24 µM
same,"Clcdf,ap, bootstrap analysis median (90% confidence interval)",Caco-2 cells [4]; [12],8.3 × 10^−5 (7.1 – 10.8 × 10^−5) mL/min
same,"Clcdf,bl, bootstrap analysis median (90% confidence interval)",Caco-2 cells [4]; [12],5.1 × 10^−5 (3.8 – 6.7 × 10^−5) mL/min
same,"Clcdf,ap, efflux clearance of CDF across the apical membrane, parameter estimate (% RSE)",Caco-2 cells [4]; basolateral dosing 5 μM CDFDA,8.5 × 10^−5 (0.2) mL/min
same,"Clcdf,bl, efflux clearance of CDF across the basolateral membrane, parameter estimate (% RSE)",Caco-2 cells [4]; basolateral dosing 5 μM CDFDA,5.2 × 10^−5 (0.2) mL/min
same,fold larger apical versus basolateral membrane CDF clearance,Caco-2 cells [4]; following both apical and basolateral dosing,approximately 1.5 fold
same,"CDF clearance across Caco-2 cells, model based analysis, AB/BA combined, population estimate (RSE,%)","Caco-2 cells [5]; 5 μM CDF, simultaneous modeling of AB and BA directions",1.6 × 10^−5 (11.7) mL/min
same,"CDF clearance across Caco-2 cells, model independent analysis, AB, mean (CV,%)","Caco-2 cells [5]; apical exposure to 5 μM CDF, 5 occasions, 13 filters",1.6 × 10^−5 (30.3) mL/min
same,"CDF clearance across Caco-2 cells, model based analysis, AB, population estimate (RSE,%)","Caco-2 cells [5]; apical exposure to 5 μM CDF, two-compartment model",1.3 × 10^−5 (19.0) mL/min
same,"CDF clearance across Caco-2 cells, model independent analysis, BA, mean (CV,%)","Caco-2 cells [5]; basolateral exposure to 5 μM CDF, 5 occasions, 13 filters",2.1 × 10^−5 (3.3) mL/min
same,"CDF clearance across Caco-2 cells, model based analysis, BA, population estimate (RSE,%)","Caco-2 cells [5]; basolateral exposure to 5 μM CDF, two-compartment model",2.0 × 10^−5 (10.9) mL/min
O=c1c(-c2ccc(O)cc2)coc2cc(O)cc(O)c12 [Genistein],"AB Donor (apical) CDF at 120 minutes, mean",Caco-2 cells [2]; [13],301 pmoles/well
same,"AB Intracellular CDF at 120 minutes, mean",Caco-2 cells [2]; [13],85 pmoles/well
same,"AB directional CDF flux, mean",Caco-2 cells [2]; [14],1.25 pmol/min
same,"BA Donor (basolateral) CDF at 120 minutes, mean",Caco-2 cells [2]; [15],427 pmoles/well
same,"BA Intracellular CDF at 120 minutes, mean",Caco-2 cells [2]; [15],134 pmoles/well
same,"BA directional CDF flux, mean",Caco-2 cells [2]; [16],2.68 pmol/min
same,model predicted effect on CDF efflux,"Caco-2 cells [4]; CDFDA dosing, genistein exposure",no predicted effects
same,"β-adjustment factor for enhancement of CDFDA hydrolysis clearance (Clhydrolysis), estimate (% RSE)",Caco-2 cells [4]; apical CDFDA dosing,6.9 × 10^−3 (<0.1)
same,"β-adjustment factor for enhancement of CDFDA hydrolysis clearance (Clhydrolysis), estimate (% RSE)",Caco-2 cells [4]; basolateral CDFDA dosing,2.8 × 10^−2 (0.6)
same,effect on CDFDA hydrolysis observed in vitro,[6],stimulation of CDFDA hydrolysis
CN(C)C(=O)CCSC(SCCC(=O)O)c1cccc(/C=C/c2ccc3ccc(Cl)cc3n2)c1 (stereo not shown) [MK-571],basolateral to apical dosing CDF flux ratio in the presence of MK-571,"Caco-2 cells [2]; CDFDA dosing, control approximately 3",~0.8
same,"AB Donor (apical) CDF at 120 minutes, mean",Caco-2 cells [2]; [13],115 pmoles/well
same,"AB Intracellular CDF at 120 minutes, mean",Caco-2 cells [2]; [13],15 pmoles/well
same,"AB directional CDF flux, mean",Caco-2 cells [2]; [14],0.51 pmol/min
same,"BA Donor (basolateral) CDF at 120 minutes, mean",Caco-2 cells [2]; [15],249 pmoles/well
same,"BA Intracellular CDF at 120 minutes, mean",Caco-2 cells [2]; [15],26 pmoles/well
same,"BA directional CDF flux, mean",Caco-2 cells [2]; [16],0.39 pmol/min
same,fold increase of basolateral membrane CDF clearance,"Caco-2 cells [4]; 100 μM MK-571, the highest concentration evaluated",up to 2 fold
same,model predicted effect on CDF clearance across the apical membrane,Caco-2 cells [4]; CDFDA dosing,not altered
same,"β-adjustment factor for enhancement of basolateral membrane clearance (Clcdf,bl), estimate (% RSE)",Caco-2 cells [4]; apical CDFDA dosing,1.7 × 10^−2 (<0.1)
same,"β-adjustment factor for enhancement of basolateral membrane clearance (Clcdf,bl), estimate (% RSE)",Caco-2 cells [4]; basolateral CDFDA dosing,2.4 × 10^−2 (0.4)
same,effect on CDFDA hydrolysis in Caco-2 cell homogenates,[6],no effect
CC(C)(C)C(=O)OCOP(=O)(COCCn1cnc2c(N)ncnc21)OCOC(=O)C(C)(C)C [adefovir dipivoxil],total metabolite production,Caco-2 cells [7]; apical dosing,93%
same,total metabolite production,Caco-2 cells [7]; basolateral dosing,34%
CDF diacetate [CDFDA],"AB Donor (apical) CDF at 120 minutes, mean",Caco-2 cells [2]; [17],101 pmoles/well
same,"AB Intracellular CDF at 120 minutes, mean",Caco-2 cells [2]; [17],29 pmoles/well
same,"AB directional CDF flux, mean","Caco-2 cells [2]; apical 5 μM CDFDA alone (Control), 48 filters",0.28 pmol/min
same,"total CDF production, % of the CDFDA dose",Caco-2 cells [2]; apical dosing,6.7 ± 3.10%
same,"BA Donor (basolateral) CDF at 120 minutes, mean",Caco-2 cells [2]; [18],143 pmoles/well
same,"BA Intracellular CDF at 120 minutes, mean",Caco-2 cells [2]; [18],83 pmoles/well
same,"BA directional CDF flux, mean","Caco-2 cells [2]; basolateral 5 μM CDFDA alone (Control), 48 filters",0.81 pmol/min
same,"total CDF production, % of the CDFDA dose",Caco-2 cells [2]; basolateral dosing,4.3 ± 1.21%
same,fold larger CDFDA hydrolysis clearance for basolateral versus apical dosing,Caco-2 cells [4],1.8 fold
same,"Clhydrolysis, intracellular hydrolysis of CDFDA, parameter estimate (% RSE)",Caco-2 cells [4]; apical dosing 5 μM CDFDA,8.2 × 10^−4 (<0.1) mL/min
same,"Clhydrolysis, bootstrap analysis median (90% confidence interval)",Caco-2 cells [4]; [12],1.6 × 10^−3 (1.2 – 1.9 × 10^−3) mL/min
same,"Clhydrolysis, intracellular hydrolysis of CDFDA, parameter estimate (% RSE)",Caco-2 cells [4]; basolateral dosing 5 μM CDFDA,1.5 × 10^−3 (0.1) mL/min
same,half-life of CDFDA hydrolysis in transport buffer,[8],> 100 h
same,clearance of CDFDA hydrolysis in transport buffer,[8]; translated from half-life,3e-07 mL/min
Glyceollin,"AB Donor (apical) CDF at 120 minutes, mean",Caco-2 cells [2]; [13],95 pmoles/well
same,"AB Intracellular CDF at 120 minutes, mean",Caco-2 cells [2]; [13],15 pmoles/well
same,"AB directional CDF flux, mean",Caco-2 cells [2]; [14],0.63 pmol/min
same,"BA Donor (basolateral) CDF at 120 minutes, mean",Caco-2 cells [2]; [15],187 pmoles/well
same,"BA Intracellular CDF at 120 minutes, mean",Caco-2 cells [2]; [15],30 pmoles/well
same,"BA directional CDF flux, mean",Caco-2 cells [2]; [16],0.53 pmol/min
same,model predicted effect on CDF clearance across the apical membrane,Caco-2 cells [4]; CDFDA dosing,no effect on apical membrane clearance
same,"β-adjustment factor for enhancement of basolateral membrane clearance (Clcdf,bl), estimate (% RSE)",Caco-2 cells [4]; apical CDFDA dosing,2.2 × 10^−2 (<0.1)
same,"β-adjustment factor for enhancement of basolateral membrane clearance (Clcdf,bl), estimate (% RSE)",Caco-2 cells [4]; basolateral CDFDA dosing,1.8 × 10^−2 (2.9)
same,effect on CDFDA hydrolysis in Caco-2 cell homogenates,[6],no effect
lucifer yellow,lucifer yellow clearance,Caco-2 cells [9],8.7 ± 0.24 × 10^−5 mL/min

# Source: PMC5856607 (Journal of pharmaceutical sciences, 2017)
